Reference: PMC7917164 (Bioorganic & medicinal chemistry, 2020)
Marks after values point to notes of the source that are not given here.

Legend:
[1] = Pharmacokinetic evaluation after single iv and po administration; type: in vivo, male CD-1 mice; details: for Fraction of oral dose absorbed / Share of absorbed dose metabolized during the first-pass: mice, po; for Fraction of oral dose absorbed: accounting for first-pass effects; for Clearance as share of mouse hepatic blood flow: male CD-1 mice, hepatic blood flow ~90 mL/min/kg; for Share of absorbed dose metabolized during the first-pass: assuming hepatic elimination
[2] = tested on: Aβ42 levels (γ-secretase modulation) in SHSY5Y-APP cells; assay: Cell-based ELISA assay for measuring extracellular Aβ42 levels; parameters: species or system human
[3] = Kinetic aqueous solubility by UV/Vis absorbance in PBS buffer; type: physicochemical; details: pH 7.4, PBS buffer
[4] = tested on: Aβ38, Aβ40, Aβ42 and total Aβ peptide levels in SHSY5Y-APP cells; assay: Meso Scale multiplex assay of Aβ peptides in SHSY5Y-APP cells; type: cell-based, human; details: concentration response
Summary of the method: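 Human SH-SY5Y neuroblastoma cells stably overexpressing wild-type human APP751 were exposed to the test compound at a range of concentrations. Aβ38, Aβ40, Aβ42 and total Aβ in the samples were measured by Meso Scale Sector 6000 multiplex assay. Plates were read on an MSD SECTOR Imager after read buffer was added, and peptide concentrations were back-fitted from their respective standard curves.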

[5] = tested on: Notch processing by γ-secretase; assay: Notch processing in H4-APP751 cells transfected with the NΔE construct; type: cell-based, human; details: 24hrs, 22d 10 μM and 1 μM, DAPT 300 nM and 100 nM
Summary of the method: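 H4 human neuroglioma cells stably overexpressing human APP751 were transfected with an […] Myc-tagged NΔE Notch construct. They were then treated with the test compound, a reference γ-secretase inhibitor or vehicle for 24 h and harvested 48 h post-transfection. Western blots were probed with anti-Myc antibody to detect NΔE and NICD, with β-actin as loading control.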

[6] = tested on: plasma Aβ38, Aβ40 and Aβ42 levels; assay: Pharmacodynamic study using J20 mice; type: in vivo, female J20 mice; details: daily oral, 3-day treatment; for Effect on plasma Aβ42 and Aβ40: 25, 50 and 100 mg/kg; for Effect on Aβ38 levels: plasma
Summary of the method: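 Female J20 transgenic mice (5–6 months old, n=5/dose) received the test compound or vehicle (5% NMP/95% PEG300) by oral gavage once daily for three days. Animals were killed 4 h after the day-3 dose, and plasma and brain were collected. Aβ38, Aβ40 and Aβ42 were quantified with Meso Scale multiplex kits, and data were analysed as mean ± SEM with ANOVA.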

[7] = tested on: plasma and brain Aβ38, Aβ40 and Aβ42 levels; assay: Pharmacodynamic study using Tg2576 mice; type: in vivo, female Tg2576 mice; details: 50 mg/kg, oral daily, 14 days
Summary of the method: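 Dosing was by oral gavage in female Tg2576 mice (5–6 months old, n=12/dose), given the test compound or vehicle (5% NMP/95% PEG300) daily for 14 consecutive days. Mice were killed 4 h after the final dose on day 14, and plasma and brain were harvested. Aβ38, Aβ40 and Aβ42 were measured by Meso Scale multiplex assay, and results were expressed as mean ± SEM with ANOVA.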

[8] = male, CD-1, mouse, plasma, iv, 1 mg/kg

For `CCn1nc(C(F)(F)F)cc1Nc1nc(-c2ccc(-n3cnc(C)c3)c(OC)n2)cs1` [Compound 60, N-(1-ethyl-3-(trifluoromethyl)-1H-pyrazol-5-yl)-4-(6-methoxy-5-(4-methyl-1H-imidazol-1-yl)pyridin-2-yl)thiazol-2-amine], the clearance at 24 h [1, 8] was 26.8 mL/min/kg, the “Fraction of oral dose absorbed” value [1] was “greater than 80%” and the “Parent Aβ42 IC50” value [2] was 0.098 µM.

With `CCn1nc2c(c1Nc1nc(-c3ccc(-n4cnc(C)c4)c(OC)n3)cs1)CCCC2` [Compound 22d, N-(2-ethyl-4,5,6,7-tetrahydro-2H-indazol-3-yl)-4-(6-methoxy-5-(4-methyl-1H-imidazol-1-yl)pyridin-2-yl)thiazol-2-amine] the “Kin. Aq. Sol.” value [3] was 4.5* μM, the Aβ38 levels [4] was “potentiated” and the Aβ40 levels [4] was “suppressed”. For the same compound, the Aβ42 levels [4] was “suppressed”, the “total levels of Aβ” value [4] was “no change” and the “Notch processing (NΔE to NICD)” value [5] was “did not inhibit”. The “Clearance as share of mouse hepatic blood flow” value (“Clearance as share” for short) ([1]; iv) was “approximately 40%”, the “Fraction of oral dose absorbed” value [1] was about 90% and the “Share of absorbed dose metabolized during the first-pass” value [1] was “approximately 40%”.

For `CCn1nc(C2(C)CC2)cc1Nc1nc(-c2ccc(-n3cnc(C)c3)c(OC)n2)cs1` [Compound 59, N-(1-ethyl-3-(1-methylcyclopropyl)-1H-pyrazol-5-yl)-4-(6-methoxy-5-(4-methyl-1H-imidazol-1-yl)pyridin-2-yl)thiazol-2-amine], the “Clearance as share” value ([1]; iv) was “approximately 13%” and the clearance at 24 h [1, 8] was 12.1 mL/min/kg.

With `CCn1nc2c(c1Nc1nc(-c3ccc(-n4cnc(C)c4)c(OC)n3)cs1)CCC2` [Compound 64, N-(2-ethyl-2,4,5,6-tetrahydrocyclopenta[c]pyrazol-3-yl)-4-(6-methoxy-5-(4-methyl-1H-imidazol-1-yl)pyridin-2-yl)thiazol-2-amine] the “Effect on plasma Aβ42 and Aβ40” value [6] was “dose-dependent reduction”, the “Effect on Aβ38 levels” value [6] was “reduced” and the clearance at 24 h [1, 8] was 43.5 mL/min/kg. The half-life [1, 8] was 42 min, the “Fraction of oral dose absorbed” value [1] was “greater than 80%” and the “Parent Aβ42 IC50” value [2] was 0.041 µM. For the same compound, the “Effect on plasma Aβ38 levels” value [7] was “potentiating” and the “Effect on plasma Aβ42 and Aβ40 levels” value [7] was “decreased”.

In the case of `C[C@H](NC(=O)Cc1cc(F)cc(F)c1)C(=O)N[C@H](C(=O)OC(C)(C)C)c1ccccc1` [DAPT, reference compound], the “Notch processing (NΔE to NICD)” value [5] was “significantly inhibits”.

With `COc1nc(-c2csc(Nc3c4c(nn3C(C)C)CCCC4)n2)ccc1-n1cnc(C)c1` [Compound 35, N-(2-isopropyl-4,5,6,7-tetrahydro-2H-indazol-3-yl)-4-(6-methoxy-5-(4-methyl-1H-imidazol-1-yl)pyridin-2-yl)thiazol-2-amine] the “Parent Aβ42 IC50” value [2] was 0.195 µM.

With `COc1nc(-c2csc(Nc3c4c(nn3C3CCN(C)CC3)CCCC4)n2)ccc1-n1cnc(C)c1` [Compound 42, 4-(6-methoxy-5-(4-methyl-1H-imidazol-1-yl)pyridin-2-yl)-N-(2-(1-methylpiperidin-4-yl)-4,5,6,7-tetrahydro-2H-indazol-3-yl)thiazol-2-amine] the “Parent Aβ42 IC50” value [2] was over 1 µM.

With `COc1nc(-c2csc(Nc3c4c(nn3C3CCOC3)CCCC4)n2)ccc1-n1cnc(C)c1` (racemic) [Compound 40, (+/−)-4-(6-methoxy-5-(4-methyl-1H-imidazol-1-yl)pyridin-2-yl)-N-(2-(tetrahydrofuran-3-yl)-4,5,6,7-tetrahydro-2H-indazol-3-yl)thiazol-2-amine] the “Parent Aβ42 IC50” value [2] was 0.289 µM.

With `CCn1nc2c(c1Nc1nc(-c3ccc(-n4cnc(C)c4)c(OC)n3)cs1)CCC2(C)C` [Compound 71, N-(2-ethyl-6,6-dimethyl-2,4,5,6-tetrahydrocyclopenta[c]pyrazol-3-yl)-4-(6-methoxy-5-(4-methyl-1H-imidazol-1-yl)pyridin-2-yl)thiazol-2-amine] the “Parent Aβ42 IC50” value [2] was 0.062 µM.

For `COc1nc(-c2csc(Nc3c4c(nn3CCF)CCCC4)n2)ccc1-n1cnc(C)c1` [Compound 46, N-(2-(2-fluoroethyl)-4,5,6,7-tetrahydro-2H-indazol-3-yl)-4-(6-methoxy-5-(4-methyl-1H-imidazol-1-yl)pyridin-2-yl)thiazol-2-amine], the “Effect on plasma Aβ42 and Aβ40” value [6] was “plateau between 50 and 100 mg/kg”, the “Effect on Aβ38 levels” value [6] was “reduced” and the clearance at 24 h [1, 8] was 57.8 mL/min/kg. The “Fraction of oral dose absorbed” value [1] was “nearly complete”, the “Share of absorbed dose metabolized during the first-pass” value [1] was “approximately 60%” and the “Parent Aβ42 IC50” value [2] was 0.11 µM.

In the case of `COc1nc(-c2csc(Nc3cc(C(F)(F)F)nn3C(C)(C)C)n2)ccc1-n1cnc(C)c1` [Compound 61, N-(1-(tert-butyl)-3-(trifluoromethyl)-1H-pyrazol-5-yl)-4-(6-methoxy-5-(4-methyl-1H-imidazol-1-yl)pyridin-2-yl)thiazol-2-amine], the “Parent Aβ42 IC50” value [2] was 0.121 µM.

With `COc1nc(-c2csc(Nc3c4c(nn3C)CCC4)n2)ccc1-n1cnc(C)c1` [Compound 63, 4-(6-methoxy-5-(4-methyl-1H-imidazol-1-yl)pyridin-2-yl)-N-(2-methyl-2,4,5,6-tetrahydrocyclopenta[c]pyrazol-3-yl)thiazol-2-amine] the “Clearance as share” value ([1]; iv) was about 24%, the clearance at 24 h [1, 8] was 21.8 mL/min/kg and the “Fraction of oral dose absorbed” value [1] was “greater than 80%”. For the same compound, the “Parent Aβ42 IC50” value [2] was over 1 µM.
